Experimental data of several laboratories.
Protocols differ between the studies behind these lines.
Target: Tyrosine-protein kinase SYK (SYK, Homo sapiens, UniProt P43405)

Compound | assay | conditions | quantity | value
Cc1c(C(=O)O)cc(-c2ccc(C3CCNCC3)cc2)c2ccc(-c3ccc(C(F)(F)F)cc3)cc12 | cell-free assay, competition with immobilised ligand | 1 µM | remaining binding | 100%
Cc1ccc(Nc2nccc(N(C)c3ccc4c(C)n(C)nc4c3)n2)cc1S(N)(=O)=O | enzyme activity, inhibitor | 10 µM | inhibition | 88%
CC(C)CC(=O)N1CCc2nc(-c3ccc(Br)cc3)nc(N(C)Cc3ccccc3)c2C1 | cell-free assay, competition with immobilised ligand | 0.1 µM | remaining binding | 100%
COc1ccc(COc2ccc(Cc3cnc(N)nc3N)cc2OC)cc1 | cell-free assay | 0.5 µM | remaining signal | 89%
Cc1ccc(C(=O)Nc2ccc(CN3CCN(C)CC3)c(C(F)(F)F)c2)cc1C#Cc1cnc2cccnn12 | enzyme activity, inhibitor | 23.5 nM | remaining activity | 99%
CS(=O)(=O)N1CCCC(NC(=O)[C@H](CCC2CCCCC2)NC(=O)c2ccc(CNc3ncnc4c3nnn4-c3ccccc3)cc2)C1 (stereo partly shown) | cell-free assay, competition with immobilised ligand | 0.1 µM | remaining binding | 88%
c1nc2c(Nc3ccc4c(c3)OCCO4)nc(Nc3ccc4c(c3)OCCO4)nc2[nH]1 | enzyme activity, inhibitor | 10 µM | activity vs control | 2%
COc1cc2ncnc(Nc3ccc(Oc4ccccc4)c(C)c3C)c2cc1OC | enzyme activity, inhibitor | 1 µM | inhibition | 4%
COc1cc(Nc2cnc(C#N)c(O[C@H](C)CN(C)C)n2)ncc1-c1cnn(C)c1 | enzyme activity, inhibitor, radiometric | 1 µM | remaining activity | 93%
C[C@H](c1ccnc(Nc2nc3ccc(-c4cc(N(C)C)ncn4)cc3[nH]2)c1)N1CCN(C(=O)CC(F)(F)F)CC1 | binding, competition with immobilised ligand | 0.1 µM | remaining binding | 31%
O=C1Nc2ccc(Cl)cc2C1=Cc1cc(Cl)c(O)c(Cl)c1 | cell-free assay | 0.5 µM | remaining signal | 93.3%
FC(F)(F)Oc1cccc(-c2cnc3ccc(-c4ccncc4)nn23)c1 | enzyme activity, inhibitor, radiometric | 5 µM | activity vs control | 72%
Nc1nc(Nc2ccccc2)sc1C(=O)c1c(F)cccc1F | enzyme activity, inhibitor | 10 µM | remaining activity | 37%
CCCS(=O)(=O)Nc1ccc(F)c(C(=O)c2c[nH]c3ncc(-c4ccc(Cl)cc4)cc23)c1F | enzyme activity, inhibitor | 1 µM | inhibition | < 10%
N#CCCc1ccc2c(c1)-c1[nH]c3ccc([N+](=O)[O-])cc3c1CC(=O)N2 | cell-free assay | 0.5 µM | remaining signal | 58%
Oc1cccc(-c2nc(N3CCOCC3)c3oc4ncccc4c3n2)c1 | enzyme activity, inhibitor | 10 µM | remaining activity | 69%

Compound | assay | conditions | quantity | value
Nc1ncnc2occ(-c3ccc(NC(=O)Nc4cc(C(F)(F)F)ccc4F)cc3)c12 | cell-free assay, inhibitor | 20 µM | remaining signal | 2.4%
O=C(CSc1nc2nccnc2c(=O)n1CCc1ccccc1)Nc1nccs1 | enzyme activity, inhibitor | 10 µM | inhibition | 7%
CCCOc1ccc([C@H]2[C@H](C(=O)O)[C@@H](c3ccc4c(c3)OCO4)CN2CC(=O)Nc2c(CC)cccc2CC)cc1 | cell-free assay, competition with immobilised ligand | 1 µM | remaining binding | 100%
Cc1ccc(C(=O)NCc2ccsc2)cc1C#Cc1cn(C(C)C)c2ncnc(N)c12 | enzyme activity, inhibitor | 1 µM | activity vs control | 91%
CC(=O)N1CCC(c2ccc(C(=O)NC3=NCCN3)cc2C(F)(F)F)CC1 | cell-free assay, competition with immobilised ligand | 1 µM | remaining binding | 100%
O=C(Nc1cnn(-c2csc(C(=O)NC3COC3)c2)c1)Nc1ccccc1Cl | enzyme activity, inhibitor | 5 µM | remaining activity | 101%
CC(C)(C)c1nc2c(s1)c1nc(N)ncc1c1ccc(NS(=O)(=O)c3c(F)cccc3F)c(F)c12 | enzyme activity, inhibitor, radiometric | 1 µM | remaining activity | 95%
Cn1nc(C(=O)NCc2ccc(C(=O)O)cc2)cc1-c1ccc2[nH]ccc2c1 | cell-free assay, competition with immobilised ligand | 0.1 µM | remaining binding | 81%
COc1cc(Cl)c(C(=O)N[C@@H](CN[C@H]2CC[C@@H](N)CC2)Cc2ccc(C#N)cc2)cc1-c1ccc(CN[C@H](C)c2ccc(C)cc2)o1 | enzyme activity, inhibitor | 1 µM | remaining activity | 97%
Cc1cnc(NC2CCOCC2)nc1-n1cnc(C(=O)NC(CN)c2cc(F)cc(Cl)c2)c1 (stereo not shown) | enzyme activity, inhibitor, radiometric | 1 µM | remaining activity | 94%
CNC(=O)c1cc(Oc2ccc(NC(=O)Nc3ccc(Cl)c(C(F)(F)F)c3)cc2)ccn1 | enzyme activity, inhibitor | 10 µM | inhibition | -6%
Nc1nc(NC2CCCCC2)sc1C(=O)c1ccccc1 | enzyme activity, inhibitor | 10 µM | remaining activity | 91%
CN(C)C1CCN(CC#Cc2nn(C3CCCC3)c3nc(NCc4ccccc4)ncc23)C1 (stereo not shown) | enzyme activity, inhibitor, FRET | 10 µM | inhibition | -1%
CCS(=O)(=O)c1cc2cc(C[C@](O)(CC(C)(C)c3ccc(F)cc3C(N)=O)C(F)(F)F)[nH]c2cn1 | cell-free assay, competition with immobilised ligand | 1 µM | remaining binding | 100%
FC(F)c1nc2ccccc2n1-c1nc(N2CCOCC2)nc(N2CCOCC2)n1 | enzyme activity, inhibitor | 10 µM | remaining activity | 85%
